Source: ChEMBL document CHEMBL4007484, “Pharmacokinetic optimitzation of CCG-203971: Novel inhibitors of the Rho/MRTF/SRF transcriptional pathway as potential antifibrotic therapeutics for systemic scleroderma” (Bioorg Med Chem Lett, 2017)

Experiments:
[1] = Inhibition of Rho/MRTF/SRF pathway (unknown origin) expressed in HEK293T cells assessed as reduction in Galpha12-stimulated MRTF-selective SRE.L promoter-driven luciferase activity after overnight incubation by luminescence assay; assay type: cell-based, Homo sapiens
Method in brief: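 Signal was stimulated with Gα12 and luciferase activity was read. IC50 in μM is the mean of n ≥ 3.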

Liver [2] = test: Half life in CD-1 mouse liver microsomes at 1 uM in presence of NADPH by LC-MS/MS analysis; assay type: ADME, microsome
Method in brief: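 Half-life measured by incubation in mouse liver microsomes.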

Liver [3] = test: Drug metabolism in CD-1 mouse liver microsomes assessed as 5,5-difluoro-1-(3-(furan-2-yl)benzoyl)piperidine-3-carboxylic acid formation at 20 uM after 3 mins in presence of NADPH by LC-MS/MS analysis; assay type: ADME, microsome; conditions: 0.05 h
[4] = AUC (0 to 7 hrs) in CD-1 mouse at 10 mg/kg, ip administered as single dose by LC-MS/MS analysis; assay type: ADME, organism-based; parameters: dose 10 mg/kg, time < 7 hr, route intraperitoneal; conditions: in vivo
Method in brief: (§1)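 Mice dosed once, by intraperitoneal injection at 10 mg/kg or by oral gavage at 20 mg/kg. AUC is estimated from the plasma concentration curve over 0–7 h and is expressed as hr.ng/mL.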

[5] = Thermodynamic aqueous solubility of the compound in water by nitrogen detection method; assay type: physicochemical; conditions: buffer
Method in brief: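 Thermodynamic solubility in water, reported in μg/mL.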

Homo sapiens = species: Homo sapiens; test: Inhibition of Rho/MRTF/SRF pathway in human primary dermal fibroblasts assessed as inhibition of TGF-beta-stimulated ACTA2 gene expression by measuring ACTA2 mRNA level at 10 uM after 24 hrs by qRT-PCR method relative to control; parameters: scale not given: the % may be the effect or the level left
Method in brief: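 Primary human dermal fibroblasts stimulated with TGF-β and treated with compound at 10 μM for 24 h. ACTA2 mRNA was measured by qPCR and expressed as percent of control, mean of n=3.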

Liver [6] = test: Drug metabolism in CD-1 mouse liver microsomes assessed as oxidative metabolism at 20 uM after 3 mins in presence of NADPH by LC-MS/MS analysis; assay type: ADME, microsome; conditions: 0.05 h
Liver [7] = test: Drug level in CD-1 mouse liver microsomes treated with CCG-222740 at 20 uM after 3 mins in presence of NADPH by LC-MS/MS analysis; assay type: ADME, microsome; conditions: 0.05 h
Mus musculus [8] = test: Antifibrotic activity in C57BL/6 mouse bleomycin-induced dermal fibrosis model assessed as inhibition of dermal thickness at 50 mg/kg, po qd for 2 weeks by Masson's trichrome staining based microscopic method relative to control; assay type: functional; conditions: C57BL/6, po, 336 h
Method in brief: (§2)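 Three groups of mice (n=8) dosed daily for 14 days. The groups were: intracutaneous PBS; intracutaneous bleomycin plus vehicle by oral gavage; intracutaneous bleomycin plus test compound at 50 mg/kg by oral gavage. Read-outs were dermal thickness and skin hydroxyproline content. Each is given as the reduction of the bleomycin-induced increase.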

[9] = Plasma concentration in CD-1 mouse at 10 mg/kg, ip or 20 mg/kg, po administered via gavage as single dose measured at 7 hrs post dose by LC-MS/MS analysis; assay type: ADME, organism-based
Method in brief: (§3)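 Plasma concentration in μM after a single dose in mice (IP 10 mg/kg or PO gavage 20 mg/kg), sampled at 0.5 h and at 7 h post-dose.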

[10] = AUC (0 to 7 hrs) in CD-1 mouse at 20 mg/kg, po administered via gavage as single dose by LC-MS/MS analysis; assay type: ADME, organism-based; parameters: time < 7 hr, dose 20 mg/kg, route oral; conditions: in vivo; method in brief: as §1
[11] = Plasma concentration in CD-1 mouse at 10 mg/kg, ip or 20 mg/kg, po administered via gavage as single dose measured at 0.5 hrs post dose by LC-MS/MS analysis; assay type: ADME, organism-based; method in brief: as §3
Mus musculus [12] = test: Antifibrotic activity in C57BL/6 mouse bleomycin-induced dermal fibrosis model assessed as inhibition ofhydroxyproline content at 50 mg/kg, po qd for 2 weeks relative to control; assay type: functional; conditions: C57BL/6, po, 336 h; method in brief: as §2

Row | SMILES | IC50 [1] | t1/2 (Liver [2]) | further results
1 | CN(C(=O)C1CCCN(C(=O)c2cccc(-c3ccco3)c2)C1)c1ccc(Cl)cc1 (configuration not stated) | 8600 nM |  | 
2 | O=C(Nc1ccc(Cl)cc1)C1CN(C(=O)c2cccc(-c3ccco3)c2)CC(F)(F)C1 (configuration not stated) | 600 nM | 4.9 min | Drug metabolism (Liver [3]): Metabolite_Detected; AUC(0-t) at 7 h [4]: 9200 ng·h/mL; Therm_solubility [5]: 2.3 µg/mL; Activity (Homo sapiens): 9.3%
3 | O=C(c1cccc(-c2ccco2)c1)N1CCCC(F)(C(=O)Nc2ccc(Cl)cc2)C1 (configuration not stated) | 800 nM | 2.8 min | 
4 | O=C(O)C1CN(C(=O)c2cccc(-c3ccco3)c2)CC(F)(F)C1 (configuration not stated) |  |  | Drug metabolism (Liver [7]): Metabolite_Detected
5 | Cn1cncc1-c1cccc(C(=O)N2CC(C(=O)Nc3ccc(Cl)cc3)CC(F)(F)C2)c1 (configuration not stated) | 370 nM | 16 min | Therm_solubility [5]: 14.9 µg/mL; Activity (Homo sapiens): 110%
6 | O=C1CC(C(=O)Nc2ccc(Cl)cc2)CN(C(=O)c2cccc(-c3ccco3)c2)C1 (configuration not stated) | 3900 nM |  | 
7 | O=C(Nc1ccc(Cl)cc1)C1CCCN(C(=O)c2cccc(-n3cccn3)c2)C1 (configuration not stated) | 2900 nM | 1.7 min | 
8 | O=C(Nc1ccc(Cl)cc1)C1CN(C(=O)c2cccc(-c3ccncc3)c2)CC(F)(F)C1 (configuration not stated) | 550 nM | 7.8 min | inhibition in vivo at 50 mg/kg (Mus musculus [8]): 55%; concentration at 7 h [9]: 2.4 µM; AUC(0-t) at 7 h [10]: 33700 ng·h/mL; concentration at 0.5 h [11]: 14.4 µM; inhibition in vivo at 50 mg/kg (Mus musculus [12]): 62%; AUC(0-t) at 7 h [4]: 15300 ng·h/mL; Therm_solubility [5]: 23.1 µg/mL; Activity (Homo sapiens): 31%
9 | O=C(Nc1ccc(Cl)cc1)C1CCCN(C(=O)c2cc(-c3ccco3)[nH]n2)C1 (configuration not stated) | 5300 nM |  | 
10 | O=C(Nc1ccc(Cl)cc1)C1CN(C(=O)c2cncc(-c3ccco3)c2)CC(F)(F)C1 (configuration not stated) | 3500 nM | 3 min | 
11 | O=C(Nc1ccc(Cl)cc1)C1CN(C(=O)c2cc(-c3ccco3)ccn2)CC(F)(F)C1 (configuration not stated) | 7100 nM | 2.5 min | 
12 | O=C(Nc1ccc(Cl)cc1)C1CN(C(=O)c2cccc(-c3ccccn3)c2)CC(F)(F)C1 (configuration not stated) | 1000 nM | 9.5 min | Therm_solubility [5]: 3.9 µg/mL; Activity (Homo sapiens): 37%
13 | O=C(Nc1ccc(Cl)cc1)C1CCCN(C(=O)c2cnc(-c3ccco3)s2)C1 (configuration not stated) | 5800 nM |  | 
14 | O=C(Nc1ccc(Cl)cc1)C1CN(C(=O)c2cccc(-c3cccnc3)c2)CC(F)(F)C1 (configuration not stated) | 900 nM | < 3 min | 
15 | COC(=O)N1CCN(C(=O)c2cccc(-c3ccco3)c2)CC1C(=O)Nc1ccc(Cl)cc1 (configuration not stated) | 2700 nM |  | 
16 | C=C1CC(C(=O)Nc2ccc(Cl)cc2)CN(C(=O)c2cccc(-c3ccco3)c2)C1 (configuration not stated) | 98 nM | 1.4 min | Activity (Homo sapiens): 9.5%
17 | CN(C)C1CC(C(=O)Nc2ccc(Cl)cc2)CN(C(=O)c2cccc(-c3ccco3)c2)C1 (configuration not stated) | 5800 nM | 3.3 min | 

Further lines, with some results ahead:

Row | IC50 [1] | t1/2 (Liver [2]) | SMILES | further results
18 | 550 nM | 0.84 min | CC1(C(=O)Nc2ccc(Cl)cc2)CCCN(C(=O)c2cccc(-c3ccco3)c2)C1 (configuration not stated) | 
19 | 15300 nM |  | O=C(Nc1ccc(Cl)cc1)C1CCCN(C(=O)c2cc(-c3ccco3)ncn2)C1 (configuration not stated) | 
20 | 640 nM | 1.6 min | O=C(Nc1ccc(Cl)cc1)C1CCCN(C(=O)c2cccc(-c3ccco3)c2)C1 (configuration not stated) | AUC(0-t) at 7 h [4]: 1200 ng·h/mL; Drug metabolism (Liver [6]): Metabolite_Detected; Therm_solubility [5]: 13.4 µg/mL; Activity (Homo sapiens): 37%
21 | 5200 nM |  | O=C(Nc1ccc(Cl)cc1)C1CCCN(C(=O)c2cccc(-n3ccnc3)c2)C1 (configuration not stated) | 
22 | 4900 nM |  | O=C(NC1CCCN(C(=O)c2cccc(-c3ccco3)c2)C1)c1ccc(Cl)cc1 (configuration not stated) | 
23 | 3100 nM |  | O=C(Nc1ccc(Cl)cc1)C1CN(C(=O)c2cccc(-c3ccco3)c2)CCO1 (configuration not stated) | 
24 | 3000 nM | 5.6 min | O=C(Nc1ccc(Cl)cc1)C1CCCN(C(=O)c2cccc(-c3cn[nH]c3)c2)C1 (configuration not stated) | Activity (Homo sapiens): 73%
25 | 1200 nM | 7.7 min | O=C(Nc1ccc(Cl)cc1)C1CN(C(=O)c2cncc(-c3ccncc3)c2)CC(F)(F)C1 (configuration not stated) | Therm_solubility [5]: 62 µg/mL; Activity (Homo sapiens): 190%
26 | 5000 nM |  | CC(=O)NC1CC(C(=O)Nc2ccc(Cl)cc2)CN(C(=O)c2cccc(-c3ccco3)c2)C1 (configuration not stated) | 
27 | 5000 nM |  | COC(=O)NC1CC(C(=O)Nc2ccc(Cl)cc2)CN(C(=O)c2cccc(-c3ccco3)c2)C1 (configuration not stated) | 
28 | 530 nM | 6.9 min | O=C(Nc1ccc(Cl)cc1)C1CN(C(=O)c2cc(F)cc(-c3ccncc3)c2)CC(F)(F)C1 (configuration not stated) | concentration at 7 h [9]: 1.3 µM; AUC(0-t) at 7 h [10]: 36400 ng·h/mL; concentration at 0.5 h [11]: 13.2 µM; AUC(0-t) at 7 h [4]: 26700 ng·h/mL; Therm_solubility [5]: 9.8 µg/mL; Activity (Homo sapiens): 14%
29 | 6200 nM |  | O=C(Nc1ccc(Cl)cc1)C1CCCN(C(=O)c2csc(-c3ccco3)n2)C1 (configuration not stated) | 
30 | 1900 nM | < 3 min | O=C(Nc1ccc(Cl)cc1)C1CCCN(C(=O)c2cc(-c3ccco3)ccn2)C1 (configuration not stated) | 
31 | 3000 nM | 11.9 min | O=C(Nc1ccc(Cl)cc1)C1CN(C(=O)c2cccc(-c3ncccn3)c2)CC(F)(F)C1 (configuration not stated) | Therm_solubility [5]: 75.4 µg/mL; Activity (Homo sapiens): 65%
32 | 4500 nM | 13 min | O=C(Nc1ccc(Cl)cc1)C1CN(C(=O)c2cccc(-c3cn[nH]c3)c2)CC(F)(F)C1 (configuration not stated) | 
33 | 2900 nM | < 3 min | O=C(Nc1ccc(Cl)cc1)C1CCCN(C(=O)c2cncc(-c3ccco3)c2)C1 (configuration not stated) | 
34 | 680 nM | 4.8 min | O=C(Nc1ccc(Cl)cc1)C1CN(C(=O)c2cccc(-n3cccn3)c2)CC(F)(F)C1 (configuration not stated) | Therm_solubility [5]: 23 µg/mL; Activity (Homo sapiens): 140%
35 | 5500 nM |  | O=C(Nc1ccc(Cl)cc1)C1CN(C(=O)c2cccc(-c3ncc[nH]3)c2)CC(F)(F)C1 (configuration not stated) | 
36 | 21000 nM |  | CC(=O)N1CCN(C(=O)c2cccc(-c3ccco3)c2)CC1C(=O)Nc1ccc(Cl)cc1 (configuration not stated) | 
37 | 6800 nM |  | O=C(Nc1ccc(Cl)cc1)C1CCCN(C(=O)c2cc(-c3ccco3)on2)C1 (configuration not stated) | 
38 | 920 nM | 3.4 min | O=C(Nc1ccc(Cl)cc1)C1CCCN(C(=O)c2cccc(-c3cc[nH]n3)c2)C1 (configuration not stated) | 
39 | 3200 nM |  | O=C(Nc1ccc(Cl)cc1)C1CN(C(=O)c2cccc(-c3cncnc3)c2)CC(F)(F)C1 (configuration not stated) | 
40 | 810 nM | 1.8 min | O=C(c1cccc(-c2ccco2)c1)N1CCCC(COc2ccc(Cl)cc2)C1 (configuration not stated) | 
